SUMO1-SIM PPI: alters human SUMO1 binding to SIM partners; SUMO1 binding to a labelled peptide, TR-FRET, 1 h; inhibition, % at 20 µM; hit rate 0.33% among 360,000; P63165; in the data active = inhibition above about 37%
Target sequence (P63165 whole entry, looked up): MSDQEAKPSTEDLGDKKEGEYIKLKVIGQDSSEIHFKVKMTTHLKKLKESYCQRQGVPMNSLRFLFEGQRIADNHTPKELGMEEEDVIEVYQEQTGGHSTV
LMPTP block: blocks human LMPTP phosphatase | P24666 | recombinant LMPTP-A, OMFP fluorogenic substrate, fluorescence intensity | inhibition, % at 20 µM | hit rate 0.22% among 360,000 | AID 651560;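 active = compounds that cut the enzyme signal by at least half of the control window in the single-dose screen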;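 note: plate controls were DMSO wells with enzyme plus substrate for no effect and substrate without enzyme for full effect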
Target sequence (P24666 whole entry, looked up): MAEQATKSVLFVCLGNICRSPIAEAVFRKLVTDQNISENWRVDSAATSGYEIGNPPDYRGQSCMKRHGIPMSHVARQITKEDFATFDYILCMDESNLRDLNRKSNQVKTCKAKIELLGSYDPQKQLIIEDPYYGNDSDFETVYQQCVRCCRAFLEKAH
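Assay system: LMPTP-A enzyme. Input: 0.625 nM LMPTP-A final. Probe or stimulus: 400 µM OMFP. Compound dosing: single 20 µM dose. Schedule: 50 min dark incubation at room temperature. Detection: fluorescence intensity of OMFP turnover product. Read-out: percent inhibition versus substrate-only and uninhibited controls. Benchmarks: no-enzyme low control, uninhibited high control.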
Scp1 inh: Scp-1 (human) phosphatase inhibition; Recombinant Scp1, phosphopeptide, malachite green phosphate absorbance; inhibition, % at 20 µM; hit rate 0.88% among 340,000;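 active = inhibition above about 50% at 20 µM, limit read from the data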;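 note: plate controls were DMSO wells with enzyme for no effect and wells lacking enzyme for full effect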
Target sequence (Q9GZU7 76-261 limits assumed): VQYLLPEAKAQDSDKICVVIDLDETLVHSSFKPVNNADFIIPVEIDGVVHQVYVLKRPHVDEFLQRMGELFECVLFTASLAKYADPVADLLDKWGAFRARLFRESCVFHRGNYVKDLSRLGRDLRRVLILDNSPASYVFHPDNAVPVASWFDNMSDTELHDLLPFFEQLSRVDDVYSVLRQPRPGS
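Test system: SCP-1 catalytic domain; Buffer or medium: Acidic Tris acetate buffer with magnesium and detergent; Also added: Phosphorylated 17-residue peptide substrate; Compound: single 20 µM dose, 1% DMSO; Schedule: enzyme reaction 45 min at room temperature, colour 5 min, stabilisation 30 min; Signal: Phosphate-binding colour reagent, absorbance read at 630 nm.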
STEP inh: inhibitors of human striatal-enriched phosphatase STEP; P54829; recombinant STEP, OMFP fluorogenic substrate, fluorescence; inhibition, % at 20 µM; hit rate 0.25% among 360,000;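 active = inhibition at 20 µM, scaled per plate between control wells, above about 37%, limit read from the data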;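 note: 0% = DMSO with enzyme and substrate and 100% = substrate only without enzyme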
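System: isolated STEP enzyme; schedule: 20 min enzyme reaction at room temperature, protected from light; medium: Bis-Tris buffer pH 6.0, 2.5 mM DTT, 0.005% Tween 20; signal: fluorescence, 480/540 nm; dosing: single compound dose of 20 µM, 1% DMSO final; also added: OMFP substrate, 25 µM final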
DNMT1 block: blocks human DNA methyltransferase DNMT1 | AID 588458 | inhibition (reported as % activation of signal), % at 10 µM | hit rate 0.83% among 360,000 | DNMT1 molecular beacon, Hinp1I cleavage, fluorescence | P26358; in the data active = inhibition above about 50%
Scp1 confirm: Scp-1 (human) inhibition, single-dose confirmed | inhibition, % at 20 µM | recombinant SCP-1 catalytic domain, phosphate release, malachite green absorbance | shares compounds with Scp1 inh | hit rate 61% among 2,500;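 note: plate controls were DMSO with enzyme for no effect and buffer wells lacking enzyme for full effect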
MG interference: interferes with malachite green readout, flagging false Scp-1 hits | shares compounds with Scp1 inh | Colorimetric interference counterscreen, malachite green absorbance 630 nm | apparent inhibition (interference), % at 20 µM | 2,500 tested, under 10 active;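 note: compounds added after enzyme reaction finished so only phosphate colour detection is probed; plate controls were DMSO wells with completed Scp-1 reaction for no effect and substrate wells lacking enzyme for full effect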
Scp1 DSF: binds human Scp-1, shifting its melting temperature; shares compounds with Scp1 inh; Recombinant SCP1, Sypro Orange thermal shift Tm; thermal shift relative to vanadate control, % at 40 µM; hit rate 25% among 1,500;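 active = substances whose mean melting-temperature shift, as a percentage of the reference inhibitor's shift, reaches about 5.3%, limit read from the data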;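 note: 0% = Tm of DMSO wells and 100% = Tm with sodium orthovanadate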
* hit, by the source's call; . = no result given; ! = not confirmed by another sample. The list is not random: actives were taken first. Their share in the collection is about 1.7%.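 Rule for the calls, unless noted: active = inhibition of at least 30% at 20 µM; inactive = the rest.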

SMILES | SUMO1-SIM PPI | LMPTP block | Scp1 inh | STEP inh | DNMT1 block | Scp1 confirm | MG interference | Scp1 DSF
COc1ccc(NC(=O)CN(C)C(=O)c2ccc(S(=O)(=O)Nc3ccccc3F)cc2)cc1 | 4 | -1 | -2 | -2 | 3 | . | . | .
C[C@@H]1CN([C@H](C)CO)C(=O)c2cc(NC(=O)c3ccncc3)ccc2O[C@@H]1CN(C)C(=O)Nc1ccccc1 | -4 | -2 | 94* | -1 | 6 | 61* | -14 | -10
NC1=NC(=O)C(CC(=O)NCc2ccccc2)S1 (centres undefined) | -5 | -1 | 3 | 0 | 4 | -13 | -9 | .
O=C(Cn1ccc2ccccc2c1=O)NCCC(=O)Nc1cccnc1 | 1 | 0 | 60* | 4 | 7 | -8 | -2 | .
C[N+]1=C2CCCCCN2C(O)(c2ccccc2)C1 (centres undefined) | 1 | -2 | 96* | -3 | 3 | 94* | -10 | -11
Cc1nn(CCC(=O)O)c2nc(-c3cccnc3)cc(C(F)(F)F)c12 | 1 | 0 | 1 | 6 | 4 | . | . | .
O=S(=O)(Cc1ccco1)Cc1nc(-c2ccc(Cl)cc2)cs1 | 12 | 1 | -18 | 1 | -6 | . | . | .
CCOC(=O)C1(C)Oc2ccccc2C(C(=O)OC)=C1C(=O)OC (centres undefined) | 1 | 0 | 94* | 2 | 7 | 53* | -17 | -2
CCS(=O)(=O)N1Cc2ccccc2CC1C(=O)N(C)CC(=O)Nc1cccc(F)c1 (centres undefined) | -26 | -11 | -10 | -2 | -5 | . | . | .
Fc1ccccc1Sc1ccccc1CNC1=NCCN1 | 2 | -1 | 97* | -3 | 0 | 84* | -15 | -14
CCC1(CC)NC(=O)N(CC(=O)OCC(=O)Nc2ccccc2OC(F)F)C1=O | 4 | -2 | 1 | -2 | 9 | -11 | -14 | .
CC1CC1C(=O)N1CCN(S(=O)(=O)c2cc(C(F)(F)F)cc(C(F)(F)F)c2)CC1 (centres undefined) | 5 | -1 | -5 | 3 | 1 | . | . | .
COc1ccc2[nH]cc(/C=C/c3cc[n+](C)cc3)c2c1 | -60 | 4 | 58* | -2 | -6 | -21 | -18 | .
CCCCCCC(=O)Nc1ccc(C(=O)N/N=C/c2cccnc2)cc1 | -7 | 0 | 25 | 13 | -2 | . | . | .
CC(=O)N1CCN(C(=O)c2ccc(NS(=O)(=O)c3ccc4c(c3)OCCO4)cc2)CC1 | 4 | 0 | -3 | 0 | 3 | . | . | .
Cc1nnc2ccc(-c3ccc(NC(=O)c4ccco4)cc3)nn12 | 52* | 7 | 89* | 1 | 12 | 18 | -12 | .
Cc1cccc(-c2nnn3c2nc(NCCc2ccc(S(N)(=O)=O)cc2)c2ccccc23)c1 | -17 | 40 | 3 | 0 | 42 | . | . | .
C[N+]1(CC(=O)OCCCc2ccccc2)CCOCC1 | -1 | -2 | 100* | -5 | 2 | 80* | -17 | -10
N#Cc1ccsc1NC(=O)COC(=O)CCS(=O)(=O)c1ccccc1 | 18 | 12 | 50* | -1 | 17 | 69* | -10 | 5.7*
C[n+]1cccc(/C=N/NC(=O)CC23CC4CC(CC(C4)C2)C3)c1 | -12 | -2 | 83* | -5 | 4 | -22 | -21 | .
Cc1ccc(C(=O)NNC(=O)c2cccc(S(=O)(=O)N3CCN(c4ccccc4)CC3)c2)cc1 | 2 | 2 | 6 | 0 | -1 | . | . | .
CCOc1ccc(Br)cc1C(=O)N/N=C/c1ccc([N+](=O)[O-])cc1 | -7 | 38 | 81* | 21 | 16 | 32* | 4 | 3
Cc1cc(C)n(C(C)CNS(=O)(=O)c2ccc(C)c(C)c2)n1 (centres undefined) | -1 | -3 | -10 | 1 | 2 | . | . | .
CCOc1ncccc1C(=O)OCC(=O)NCCCc1ccccc1 | 4 | 0 | -2 | 0 | 0 | . | . | .
COc1ccc(/C=C(\C#N)C(=O)Nc2ccc3[nH]c(=O)[nH]c3c2)cc1 | -2 | 32 | 111* | 4 | 24 | 66* | -14 | -5
SMILES | SUMO1-SIM PPI | LMPTP block | Scp1 inh | STEP inh | DNMT1 block | Scp1 confirm | MG interference | Scp1 DSF
CC[N+](CC)(CC)CCOc1ccc(/C=C/c2ccccc2)cc1 | -21 | 0 | 74* | 2 | 3 | 50* | 3 | -5
COc1ccc(S(=O)(=O)N(C)C[C@H]2Oc3ccc(NS(=O)(=O)c4ccccc4)cc3C(=O)N([C@H](C)CO)C[C@@H]2C)cc1 | -6 | -1 | 59* | 0 | 0 | 5 | -10 | .
O=C(O)COc1ccc2c(c1)O/C(=C\c1ccco1)C2=O | 7 | 2 | 75* | 77* | 69* | 70* | 6 | 7.5*
CN1CCn2cnc(C(=O)N3CCN(c4ccccc4)CC3)c2C1=O | 2 | -1 | . | 0 | 5 | . | . | .
CN(C)C(CNC(=O)CSc1nc2ccccc2c(=O)n1Cc1ccco1)c1ccccc1 (centres undefined) | -20 | -8 | 2 | 2 | -3 | . | . | .
CN(C)CCCNC(=O)C[C@H]1C[C@H](C(=O)N2CCOCC2)[C@@]2(C)c3[nH]c4ccc(Cl)cc4c3CCN2C1=O | -16 | -10 | 1 | 3 | -4 | . | . | .
COc1ccc(/C(C)=N/NC(=O)CNC(=O)/C=C\c2ccco2)cc1 | -4 | -1 | 82* | 0 | 19 | 64* | -12 | -6
COCCN(C(=O)COC(=O)Cc1coc2cc3c(cc12)CCC3)c1c(N)n(Cc2ccccc2)c(=O)[nH]c1=O | 11 | 18 | 67* | 24 | 31 | 55* | -22 | -25
CCc1cc(C(=O)OC)c(NC(=O)CCC(=O)O)s1 | 0 | -2 | 62* | 2 | -2 | -10 | -11 | .
O=C(CSc1nnc(NC2CC2)s1)c1ccc[nH]1 | 2 | -2 | 0 | -4 | -2 | . | . | .
Cc1cc(C)c(S(C)(=O)=O)c(N(C)NC(=O)c2c(F)cccc2F)n1 | 0 | -1 | 68* | 0 | -4 | -15 | -11 | .
CCOC(=O)C1=C(C)NC(=O)NC1c1c(OCC(=O)N2CCCCC2)ccc2ccccc12 (centres undefined) | -4 | 0 | -5 | 2 | 5 | -8 | -9 | .
Cc1cccc(Nc2ncc3c(n2)CC(c2ccco2)CC3=O)c1 (centres undefined) | -7 | 59* | 86* | 1 | -7 | -15 | -11 | .
CCC(C(=O)OCC(=O)Nc1cccc(C(C)=O)c1)c1ccccc1 (centres undefined) | 0 | -1 | -9 | -1 | -4 | . | . | .
Cc1ccc(-c2nc3ncccc3o2)cc1NC(=O)COc1ccccc1 | 5 | 1 | -1 | 0 | -1 | . | . | .
O=C(CN1CCN(Cc2ccc(F)cc2Cl)C1=O)NCCc1ccccc1 | 0 | -1 | 50* | -1 | 7 | 6 | -11 | .
COc1ccc(-c2cc(C(=O)Nc3ccccc3SC)no2)cc1 | 3 | -2 | -8 | -2 | 12 | . | . | .

Screens from PubChem BioAssay.
